# ChEMBL document CHEMBL2396637, “Antagonism of L-type Ca2+ channels CaV1.3 and CaV1.2 by 1,4-dihydropyrimidines and 4H-pyrans as dihydropyridine mimics” (Bioorg Med Chem, 2013)
# Activity calls are given as the source filed them. No cut-off for these calls is given here.
# Tests used:
# [1] = Selectivity ratio of IC50 for rabbit voltage-dependent L-type calcium channel Cav1.2alpha-1C to IC50 for rat voltage-dependent L-type calcium channel Cav1.3alpha-1D
# [2] = target: Voltage-dependent L-type calcium channel subunit alpha-1D (Rattus norvegicus, UniProt P27732); assay: Antagonist activity at rat voltage-dependent L-type calcium channel Cav1.3alpha-1D expressed in HEK293 cells by FLIPR assay; type: cell-based
# Method in brief: (§1)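 HEK293 lines stably expressing rat CaV1.3α1D or rabbit CaV1.2α1C, with rat CaVβ3 and rat CaVα2δ-1 cDNAs used in construction. Calcium influx was read by Fluo-8 fluorescence on a FLIPR Tetra. […] The selectivity ratio is CaV1.3 IC50 over CaV1.2 IC50.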
# [3] = target: T1, Voltage-dependent L-type calcium channel subunit alpha-1C (Oryctolagus cuniculus, UniProt P15381); assay: Antagonist activity at rabbit voltage-dependent L-type calcium channel Cav1.2alpha-1C expressed in HEK293 cells by FLIPR assay; type: cell-based
# Method in brief: as §1
# [4] = target: T1, Voltage-dependent L-type calcium channel subunit alpha-1C; assay: Antagonist activity at rabbit voltage-dependent L-type calcium channel Cav1.2alpha-1C expressed in HEK293 cells assessed as inhibition of end barium current at 1 to 10 uM by whole-cell patch-clamp electrophysiology technique; type: cell-based
# Method in brief: (§2)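 Stably transfected HEK293 cells were held on poly-D-lysine coverslips for 24–48 h at 37 °C, then whole-cell voltage-clamped. External solution (mM): 140 NaCl, 1 MgCl2, 10 BaCl2, 10 HEPES, 10 dextrose, 10 sucrose, 20 CsCl, pH 7.4. Ba2+ currents were evoked by a 100 ms step from −80 to 0 mV. Compound was perfused at 1 or 10 µM from a DMSO stock. Percent inhibition of peak current or of end current (last 50 ms) was taken, n = 5, as the median.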
# [5] = target: Voltage-dependent L-type calcium channel subunit alpha-1D (Rattus norvegicus) (UniProt P27732); assay: Antagonist activity at rat voltage-dependent L-type calcium channel Cav1.3alpha-1D expressed in HEK293 cells assessed as inhibition of peak barium current at 1 to 10 uM by whole-cell patch-clamp electrophysiology technique; type: cell-based
# Method in brief: as §2
# [6] = target: Voltage-dependent L-type calcium channel subunit alpha-1D (Rattus norvegicus) (UniProt P27732); assay: Antagonist activity at rat voltage-dependent L-type calcium channel Cav1.3alpha-1D expressed in HEK293 cells assessed as inhibition of end barium current at 1 to 10 uM by whole-cell patch-clamp electrophysiology technique; type: cell-based
# Method in brief: as §2
# [7] = target: T1, Voltage-dependent L-type calcium channel subunit alpha-1C; assay: Antagonist activity at rabbit voltage-dependent L-type calcium channel Cav1.2alpha-1C expressed in HEK293 cells assessed as inhibition of peak barium current at 1 to 10 uM by whole-cell patch-clamp electrophysiology technique; type: cell-based
# Method in brief: as §2
# [8] = Selectivity ratio of inhibition for rat voltage-dependent L-type calcium channel Cav1.3alpha-1D to inhibition for rabbit voltage-dependent L-type calcium channel Cav1.2alpha-1C at 0.3 uM
# [9] = Selectivity ratio of IC50 for rat voltage-dependent L-type calcium channel Cav1.3alpha-1D to IC50 for rabbit voltage-dependent L-type calcium channel Cav1.2alpha-1C
# Method in brief: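 HEK293 lines stably expressing rat CaV1.3α1D or rabbit CaV1.2α1C, with rat CaVβ3 and rat CaVα2δ-1 cDNAs used in construction. Calcium influx was read by Fluo-8 fluorescence on a FLIPR Tetra. The selectivity ratio is CaV1.3 IC50 over CaV1.2 IC50.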
# Voltage-dependent L-type calcium channel subunit alpha-1D, sequence (P27732 whole entry): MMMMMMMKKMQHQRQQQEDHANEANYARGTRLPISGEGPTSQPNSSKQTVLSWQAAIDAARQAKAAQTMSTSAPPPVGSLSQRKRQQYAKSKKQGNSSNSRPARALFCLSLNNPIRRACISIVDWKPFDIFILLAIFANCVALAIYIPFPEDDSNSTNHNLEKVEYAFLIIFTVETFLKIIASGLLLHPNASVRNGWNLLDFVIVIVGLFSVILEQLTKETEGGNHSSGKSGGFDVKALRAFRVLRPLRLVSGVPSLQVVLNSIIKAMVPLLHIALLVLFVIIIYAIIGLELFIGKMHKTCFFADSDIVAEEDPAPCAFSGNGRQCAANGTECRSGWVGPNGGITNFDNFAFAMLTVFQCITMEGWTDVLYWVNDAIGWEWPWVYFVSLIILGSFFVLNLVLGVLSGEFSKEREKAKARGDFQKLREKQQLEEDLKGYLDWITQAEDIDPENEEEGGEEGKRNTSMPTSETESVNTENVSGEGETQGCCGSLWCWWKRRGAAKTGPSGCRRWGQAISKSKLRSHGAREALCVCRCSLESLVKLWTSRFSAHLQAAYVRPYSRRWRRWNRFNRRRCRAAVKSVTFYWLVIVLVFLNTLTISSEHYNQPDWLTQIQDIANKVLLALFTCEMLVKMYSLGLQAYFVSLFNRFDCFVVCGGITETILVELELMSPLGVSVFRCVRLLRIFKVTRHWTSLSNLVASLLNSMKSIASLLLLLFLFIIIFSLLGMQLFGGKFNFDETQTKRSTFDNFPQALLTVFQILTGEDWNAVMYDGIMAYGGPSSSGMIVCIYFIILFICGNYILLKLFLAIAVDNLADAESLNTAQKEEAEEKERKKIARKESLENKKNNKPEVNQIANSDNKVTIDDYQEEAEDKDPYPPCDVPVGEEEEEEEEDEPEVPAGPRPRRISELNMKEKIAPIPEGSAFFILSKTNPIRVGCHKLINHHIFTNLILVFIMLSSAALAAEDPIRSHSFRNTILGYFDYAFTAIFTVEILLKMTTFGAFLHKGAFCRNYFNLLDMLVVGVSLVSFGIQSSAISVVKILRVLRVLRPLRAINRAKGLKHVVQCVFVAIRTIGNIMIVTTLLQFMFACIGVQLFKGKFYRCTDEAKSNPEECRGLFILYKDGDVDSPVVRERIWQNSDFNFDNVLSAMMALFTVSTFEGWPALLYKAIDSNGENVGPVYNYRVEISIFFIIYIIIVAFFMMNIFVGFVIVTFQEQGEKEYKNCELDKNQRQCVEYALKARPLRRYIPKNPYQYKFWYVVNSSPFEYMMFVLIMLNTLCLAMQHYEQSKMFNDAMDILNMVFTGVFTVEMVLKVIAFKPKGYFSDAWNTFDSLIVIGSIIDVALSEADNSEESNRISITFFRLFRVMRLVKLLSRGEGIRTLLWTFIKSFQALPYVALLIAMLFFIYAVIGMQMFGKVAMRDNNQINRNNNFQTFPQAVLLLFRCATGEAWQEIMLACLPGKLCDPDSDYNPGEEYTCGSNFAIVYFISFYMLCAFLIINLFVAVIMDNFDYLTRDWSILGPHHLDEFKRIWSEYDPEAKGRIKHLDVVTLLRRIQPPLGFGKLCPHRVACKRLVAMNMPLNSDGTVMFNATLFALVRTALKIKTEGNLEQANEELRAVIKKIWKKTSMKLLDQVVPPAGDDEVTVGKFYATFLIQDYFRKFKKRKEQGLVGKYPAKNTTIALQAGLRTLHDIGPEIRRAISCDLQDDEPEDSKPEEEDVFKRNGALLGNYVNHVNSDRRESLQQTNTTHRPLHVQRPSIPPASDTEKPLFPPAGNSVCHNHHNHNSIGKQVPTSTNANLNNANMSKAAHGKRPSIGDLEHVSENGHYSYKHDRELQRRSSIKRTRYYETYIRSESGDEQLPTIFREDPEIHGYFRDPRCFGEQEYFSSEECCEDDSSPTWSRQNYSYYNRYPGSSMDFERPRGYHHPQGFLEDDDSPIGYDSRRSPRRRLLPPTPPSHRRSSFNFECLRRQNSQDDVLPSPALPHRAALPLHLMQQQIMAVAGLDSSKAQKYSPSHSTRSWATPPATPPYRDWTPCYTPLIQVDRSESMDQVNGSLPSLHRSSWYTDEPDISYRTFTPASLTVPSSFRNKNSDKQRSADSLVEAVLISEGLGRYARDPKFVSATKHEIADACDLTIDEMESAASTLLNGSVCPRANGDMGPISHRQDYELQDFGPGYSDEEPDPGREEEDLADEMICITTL
# T1 sequence (P15381 whole entry): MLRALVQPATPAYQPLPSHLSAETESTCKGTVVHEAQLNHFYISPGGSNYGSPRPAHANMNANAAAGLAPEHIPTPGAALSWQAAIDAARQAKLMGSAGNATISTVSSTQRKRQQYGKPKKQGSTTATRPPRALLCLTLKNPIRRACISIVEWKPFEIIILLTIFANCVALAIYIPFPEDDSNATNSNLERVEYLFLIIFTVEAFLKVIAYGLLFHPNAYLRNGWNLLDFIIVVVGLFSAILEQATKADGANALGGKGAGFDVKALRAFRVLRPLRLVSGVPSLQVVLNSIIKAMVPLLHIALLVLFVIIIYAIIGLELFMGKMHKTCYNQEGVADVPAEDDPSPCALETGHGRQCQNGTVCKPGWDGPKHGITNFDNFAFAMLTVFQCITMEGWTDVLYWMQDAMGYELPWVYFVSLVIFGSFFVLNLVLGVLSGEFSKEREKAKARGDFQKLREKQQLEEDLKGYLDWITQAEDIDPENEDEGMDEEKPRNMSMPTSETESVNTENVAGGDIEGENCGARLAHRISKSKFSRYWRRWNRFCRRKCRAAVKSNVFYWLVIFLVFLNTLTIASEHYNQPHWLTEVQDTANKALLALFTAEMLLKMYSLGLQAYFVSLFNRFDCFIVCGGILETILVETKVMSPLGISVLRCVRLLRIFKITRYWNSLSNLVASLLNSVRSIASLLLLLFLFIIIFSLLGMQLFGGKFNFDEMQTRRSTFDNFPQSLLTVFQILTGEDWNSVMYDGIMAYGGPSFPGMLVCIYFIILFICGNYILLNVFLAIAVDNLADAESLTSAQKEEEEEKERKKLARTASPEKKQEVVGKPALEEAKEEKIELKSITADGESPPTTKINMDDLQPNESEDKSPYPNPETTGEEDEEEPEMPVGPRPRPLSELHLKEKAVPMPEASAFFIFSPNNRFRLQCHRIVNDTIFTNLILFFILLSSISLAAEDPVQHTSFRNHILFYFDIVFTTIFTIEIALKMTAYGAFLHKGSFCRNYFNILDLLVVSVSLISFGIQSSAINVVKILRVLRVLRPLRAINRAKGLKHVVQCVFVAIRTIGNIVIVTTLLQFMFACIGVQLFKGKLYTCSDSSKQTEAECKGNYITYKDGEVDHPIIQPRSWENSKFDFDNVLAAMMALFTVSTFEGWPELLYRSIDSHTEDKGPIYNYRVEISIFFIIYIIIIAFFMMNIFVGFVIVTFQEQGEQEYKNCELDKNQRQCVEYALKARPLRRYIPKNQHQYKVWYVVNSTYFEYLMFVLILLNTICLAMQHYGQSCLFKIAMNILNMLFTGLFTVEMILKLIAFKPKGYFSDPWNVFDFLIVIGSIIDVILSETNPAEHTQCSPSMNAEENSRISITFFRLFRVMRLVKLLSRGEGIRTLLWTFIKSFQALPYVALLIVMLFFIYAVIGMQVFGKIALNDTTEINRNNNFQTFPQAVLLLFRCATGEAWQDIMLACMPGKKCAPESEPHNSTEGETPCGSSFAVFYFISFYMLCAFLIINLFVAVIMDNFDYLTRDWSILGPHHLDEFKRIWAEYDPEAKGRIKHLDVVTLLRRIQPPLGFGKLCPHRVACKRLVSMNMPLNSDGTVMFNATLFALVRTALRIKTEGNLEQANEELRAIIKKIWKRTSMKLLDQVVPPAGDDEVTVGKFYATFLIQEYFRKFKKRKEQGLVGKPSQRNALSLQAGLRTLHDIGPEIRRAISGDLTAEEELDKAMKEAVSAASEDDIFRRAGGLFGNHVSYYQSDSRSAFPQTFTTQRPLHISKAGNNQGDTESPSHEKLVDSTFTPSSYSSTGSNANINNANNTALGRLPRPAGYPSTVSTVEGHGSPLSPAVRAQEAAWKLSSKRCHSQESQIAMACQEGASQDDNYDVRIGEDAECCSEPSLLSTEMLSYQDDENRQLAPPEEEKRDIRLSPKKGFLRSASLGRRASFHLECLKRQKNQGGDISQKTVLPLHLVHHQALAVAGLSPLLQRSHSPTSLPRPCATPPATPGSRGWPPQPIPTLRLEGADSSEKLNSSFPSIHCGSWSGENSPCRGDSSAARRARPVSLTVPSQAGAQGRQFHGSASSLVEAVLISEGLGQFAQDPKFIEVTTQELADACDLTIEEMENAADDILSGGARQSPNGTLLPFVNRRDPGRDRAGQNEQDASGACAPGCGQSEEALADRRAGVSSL
# Voltage-dependent L-type calcium channel subunit alpha-1D (Rattus norvegicus), sequence (P27732 whole entry): as the sequence (P27732 whole entry) above
SMILES,Ratio IC50 [1],IC50 [2] [µM],IC50 [3] [µM],other results
COC(=O)N1C(=O)N(C(=O)OC)C(c2cccc([N+](=O)[O-])c2)C(C(=O)OC(C)C)=C1C (configuration not stated),1.1,5.88,6.13,
COC(=O)N1C(=S)NC(C)=C(C(=O)OC(C)C)[C@@H]1c1cccc([N+](=O)[O-])c1,0.8,12.8,9.87,
COC(=O)C1=C(C(C)C)NC(=O)N(C(=O)C(C)C)C1c1cccc([N+](=O)[O-])c1 (configuration not stated),,> 100,56.6,
COC(=O)N1C(=S)NC(C)=C(C(=O)OC(C)C)[C@H]1c1cccc([N+](=O)[O-])c1,0.9,0.56,0.5,
CC1=C(C(=O)OC(C)C)C(c2cccc([N+](=O)[O-])c2)C(C(=O)OC(C)C)=C(N)O1 (configuration not stated),0.6,1.39,0.86,
COC(=O)C1=C(C)OC(NC(C)=O)=C(C(=O)OC(C)C)C1c1cccc([N+](=O)[O-])c1 (configuration not stated),0.5,13.6,6.11,
COC(=O)N1C(=S)NC(C)=C(C(=O)OC(C)C)C1c1cccc([N+](=O)[O-])c1 (racemic),0.6,0.55,0.35,
COC(=O)N1C(=O)NC(C)=C(C(=O)OC(C)C)[C@H]1c1cccc([N+](=O)[O-])c1,1.2,1.91,2.36,
COC(=O)C1=C(C)NC(=S)N(C(=O)OC(C)C)C1c1cccc([N+](=O)[O-])c1 (configuration not stated),0.2,0.88,0.17,
CCOC(=O)C1=C(NC(C)=O)OC(C)=C(C(=O)OC)C1c1cccc([N+](=O)[O-])c1 (configuration not stated),0.5,10,4.75,
CC1=C(C(=O)OC(C)C)C(c2cccc([N+](=O)[O-])c2)NC(=S)N1 (configuration not stated),0.7,15.8,10.7,
CC1=C(C(=O)OC(C)C)C(c2cccc([N+](=O)[O-])c2)N(C(=O)OC(C)C)C(=O)N1 (racemic),1,0.66,0.64,
CC1=C(C(=O)OC(C)C)[C@@H](c2cccc([N+](=O)[O-])c2)N(C(=O)OC(C)C)C(=O)N1,2.1,0.51,1.02,inhibition (INH) [4]: Active; inhibition [5]: Active; inhibition [6]: Active; inhibition (INH) [7]: Active
COC(=O)C1=C(C)NC(C)=C(C(=O)OC(C)C)C1c1cccc2nonc12 (configuration not stated) [ISRADIPINE],0.5,0.221,0.107,Selectivity ratio [8]: 0.69
COC(=O)C1=C(C)N=C(SC)N(C(=O)OC(C)C)C1c1cccc([N+](=O)[O-])c1 (configuration not stated),3,5.58,16.1,
COC(=O)N1C(=O)NC(C)=C(C(=O)OC(C)C)C1c1cccc([N+](=O)[O-])c1 (racemic),0.9,2.96,2.48,
CC1=C(C(=O)OC(C)C)C(c2cccc([N+](=O)[O-])c2)NC(=O)N1 (configuration not stated),,46.6,58.1,
CCOC(=O)C1=C(N)OC(C)=C(C(=O)OC)C1c1cccc([N+](=O)[O-])c1 (configuration not stated),0.2,2.72,0.58,
CSC1=NC(c2cccc([N+](=O)[O-])c2)C(C(=O)OC(C)C)=C(C)N1 (configuration not stated),0.2,1.86,0.42,

SMILES,Ratio IC50 [1],IC50 [2] [µM],IC50 [3] [µM],other results
CNC1=NC(C)=C(C(=O)OC(C)C)C(c2cccc([N+](=O)[O-])c2)N1C(=O)OC (configuration not stated),0.8,3.25,2.45,
COC(=O)C1=C(C(C)C)NC(=O)NC1c1cccc([N+](=O)[O-])c1 (configuration not stated),,> 100,> 100,
COC(=O)C1=C(C)NC(=O)NC1c1cccc([N+](=O)[O-])c1 (configuration not stated),0.6,18.9,11.7,
COC(=O)C1=C(C(C)C)NC(=O)N(C(=O)OC(C)C)C1c1cccc([N+](=O)[O-])c1 (configuration not stated),1,10.1,10.4,
CCOC(=O)C1=C(NC(=O)C(C)C)OC(C)=C(C(=O)OC)C1c1cccc([N+](=O)[O-])c1 (configuration not stated),0.4,9.95,4.23,
COC(=O)C1=C(C)OC(N)=C(C(=O)OC(C)C)C1c1cccc([N+](=O)[O-])c1 (configuration not stated),0.2,1.82,0.41,
COC(=O)N1C(SC)=NC(C)=C(C(=O)OC(C)C)C1c1cccc([N+](=O)[O-])c1 (configuration not stated),0.4,10.7,5.54,
CCOC(=O)N1C(=O)N(C(=O)OCC)C(c2cccc([N+](=O)[O-])c2)C(C(=O)OC)=C1C(C)C (configuration not stated),,13.9,13.9,Ratio IC50 [9]: 1
CC1=C(C(=O)OC(C)C)[C@H](c2cccc([N+](=O)[O-])c2)N(C(=O)OC(C)C)C(=O)N1,1.6,1.96,3.07,
COC(=O)C1=C(C)NC(=O)N(C(=O)OC(C)C)C1c1cccc([N+](=O)[O-])c1 (configuration not stated),0.6,4.6,2.48,
CC(C)OC(=O)C1=C(C(C)C)NC(=O)N(C(=O)OC(C)C)C1c1cccc([N+](=O)[O-])c1 (configuration not stated),0.5,4.31,1.93,
COC(=O)C1=C(C)NC(=S)NC1c1cccc([N+](=O)[O-])c1 (configuration not stated),,> 100,55,
CC1=C(C(=O)OC(C)C)C(c2cccc([N+](=O)[O-])c2)N(C(=O)C(C)C)C(=O)N1 (configuration not stated),0.5,0.99,0.5,
CCOC(=O)N1C(=O)NC(C(C)C)=C(C(=O)OC)C1c1cccc([N+](=O)[O-])c1 (configuration not stated),0.6,24.5,14.8,
COC(=O)C1=C(C)N=C(SC)NC1c1cccc([N+](=O)[O-])c1 (configuration not stated),0.3,10.6,3.29,
COC(=O)N1C(=O)NC(C)=C(C(=O)OC(C)C)[C@@H]1c1cccc([N+](=O)[O-])c1,0.6,35.1,21.7,
CNC1=NC(C)=C(C(=O)OC)C(c2cccc([N+](=O)[O-])c2)N1C(=O)OC(C)C (configuration not stated),0.4,4.22,1.81,
COC(=O)SC1=NC(C)=C(C(=O)OC(C)C)C(c2cccc([N+](=O)[O-])c2)N1C(=O)OC (configuration not stated),0.9,1.11,1.02,
